From publication PMC7036014 (Molecular cell, 2019) come the findings set out here.

Numbering of substitutions follows the chain as printed.

Assay [1] concerns the target T1, SIRT1 (Homo sapiens, UniProt Q96EB6).
T1 sequence (Q96EB6 1-747): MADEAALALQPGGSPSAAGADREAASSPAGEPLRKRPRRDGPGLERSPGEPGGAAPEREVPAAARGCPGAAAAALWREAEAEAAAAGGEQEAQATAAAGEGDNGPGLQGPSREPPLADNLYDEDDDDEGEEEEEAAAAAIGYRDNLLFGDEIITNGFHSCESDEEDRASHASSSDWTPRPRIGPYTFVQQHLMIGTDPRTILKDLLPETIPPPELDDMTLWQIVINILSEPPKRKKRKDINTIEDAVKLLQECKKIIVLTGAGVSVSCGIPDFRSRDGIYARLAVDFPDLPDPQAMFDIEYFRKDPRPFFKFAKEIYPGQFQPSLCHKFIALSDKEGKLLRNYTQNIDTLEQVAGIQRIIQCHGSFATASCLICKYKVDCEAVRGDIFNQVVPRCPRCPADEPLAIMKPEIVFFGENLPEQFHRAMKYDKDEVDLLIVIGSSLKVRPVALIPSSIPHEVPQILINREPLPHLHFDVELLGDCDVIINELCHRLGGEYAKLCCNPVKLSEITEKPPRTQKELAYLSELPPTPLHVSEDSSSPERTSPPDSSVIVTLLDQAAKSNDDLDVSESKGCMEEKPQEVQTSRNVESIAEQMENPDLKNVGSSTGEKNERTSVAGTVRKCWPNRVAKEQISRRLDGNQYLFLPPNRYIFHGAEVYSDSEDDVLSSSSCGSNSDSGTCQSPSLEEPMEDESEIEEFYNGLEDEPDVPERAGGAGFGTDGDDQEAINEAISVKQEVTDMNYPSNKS
Description: 1,8-ANS displacement assay, SIRT1. The format is binding.

In assay [2] the test system is cellular cAMP levels, MEF cells. As to the kind of experiment: cAMP-Glo Assay in MEF cells. The format is cell-based, mouse. The note with it: 6 hrs 500 μM 18:1, no Iso/IBMX. The method, boiled down: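 MEFs in DMEM/10% FBS given 2% fatty-acid-free BSA or 500 μM 18:1–BSA complex for 6 or 16 h. Then washed and switched to serum-free DMEM with DMSO or 20 μM isoproterenol/500 μM IBMX for 20 min. cAMP-Glo steps at room temperature: lysis 15 min, detection solution 20 min, Kinase-Glo 10 min. n=12–16.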

In assay [3] the target is T2, recombinant full-length murine PLIN5 (Mus musculus, UniProt Q8BVZ1).
T2 sequence (Q8BVZ1 1-463): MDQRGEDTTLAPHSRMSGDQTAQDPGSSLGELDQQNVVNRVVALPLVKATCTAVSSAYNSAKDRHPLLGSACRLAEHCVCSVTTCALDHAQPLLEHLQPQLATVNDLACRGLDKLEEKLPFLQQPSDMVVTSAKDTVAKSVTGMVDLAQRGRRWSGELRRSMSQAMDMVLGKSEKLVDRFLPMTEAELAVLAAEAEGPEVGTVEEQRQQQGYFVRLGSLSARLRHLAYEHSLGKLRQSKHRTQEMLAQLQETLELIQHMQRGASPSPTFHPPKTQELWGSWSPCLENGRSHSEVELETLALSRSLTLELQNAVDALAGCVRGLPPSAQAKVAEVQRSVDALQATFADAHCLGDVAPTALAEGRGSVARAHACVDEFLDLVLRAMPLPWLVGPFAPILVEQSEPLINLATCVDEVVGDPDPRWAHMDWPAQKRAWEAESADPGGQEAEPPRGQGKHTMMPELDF
Description: Intrinsic tryptophan fluorescence quenching binding assay, PLIN5. In outline:
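Protein at 150 nM in 10 mM NaH2PO4, pH 7.5, titrated with ethanolic fatty acid. Excitation 295 nm, emission scanned 300–400 nm. Signal corrected for buffer-plus-ligand background. ΔF (F0−F) plotted against ligand to give a saturation curve. Kd taken from linear regression of the double-reciprocal transform. PLIN5: untagged full-length murine recombinant protein, n=4.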

Assay [4] has as its target T1, SIRT1. Description: HPLC-MS/MS SIRT1 deacetylation assay with acetylated peptide substrates. The format is biochemical. In outline:
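Recombinant SIRT1 (1 μM, E. coli-expressed) incubated with acetylated peptide (0–250 μM) plus fatty acid in 25 mM Tris, pH 8.0, 50 mM NaCl, 1 mM DTT, 1 mM NAD+ for 60 min at 37°C. Deacetylation quantified by HPLC-MS/MS with positive-mode electrospray. Km, Vmax and kcat obtained from Lineweaver-Burk plots.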

Another assay concerns the target T3, PLIN5-pD (Mus musculus, UniProt Q8BVZ1, S155A).
T3 sequence (Q8BVZ1 1-463 S155A): T2 sequence (Q8BVZ1 1-463) with S155A
Description: Circular dichroic analysis of PLIN5-pD with ligand. Also noted: species or system murine. To be noted: addition of ligand. The method, boiled down:
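Far-UV CD spectra of the PLIN5 phospho-mutants in 10 mM NaH2PO4, pH 7.5, with 10 mM NaCl, with and without ligand. Run at 25°C in a 1 mm path cuvette. Ligand incubated 2–5 min before each scan. Each spectrum is the average of ten scans, repeated in triplicate.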

Assay [5] deals with PGC-1α activity, primary hepatocytes. As to the kind of experiment: PGC-1α luciferase reporter assay in primary hepatocytes. The format is cell-based, mouse. The note with it: hepatocytes preloaded with fatty acid. Background: Reporter assays use an easily measured gene product as a stand-in for the process of interest.
Another assay addresses T4, PLIN5 (Mus musculus, UniProt Q8BVZ1).
T4 sequence (Q8BVZ1 1-463): T2 sequence (Q8BVZ1 1-463)
Description: 1,8-ANS displacement assay, PLIN5. The format is binding, murine. In outline:
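Untagged recombinant PLIN5 (His-MBP tag removed by TEV protease) at 1 μM with 500 nM 1,8-ANS in 50 mM sodium phosphate, pH 7.5, 25°C. Competitor lipids added in increasing amounts, each mixed 60 s before reading fluorescence. I50 taken from the normalized displacement curve. Ki = I50/(1+[L]/KD), using the ANS KD from a Scatchard analysis of a protein titration.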

Assay [6] addresses T1, SIRT1. As to the kind of experiment: Circular dichroic analysis of SIRT1 secondary structure with ligand. The note with it: with ligand; 23% without ligand.
The mark [7] stands for this setting: acetylated FOXO3a peptide substrate.
[8] abbreviates: acetylated PGC-1α peptide substrate.
The mark [9] stands for this setting: fixed amounts of PGC-1α, FOXO3a and H3 peptides, 150 or 600 nM 18:1.

On to `CCCCCCCC/C=C\CCCCCCCC(=O)O` [18:1, oleic acid], for which the affinity at SIRT1 [1], expressed as Ki, was 5.6 ± 0.12 µM. For the same compound, the “cellular cAMP levels, acute exposure” value in assay [2] was “increased”. The equilibrium dissociation constant (Kd) in assay [3] was 0.089 ± 0.002 µM. The “binding curve, PLIN5” value in assay [3] (tryptophan fluorescence) is reported as “Saturable binding curves”. On SIRT1 [4] (PGC-1α peptide, co-addition of 18:1 and resveratrol vs single compound), the “effect on Km and catalytic efficiency on co-addition with resveratrol” value is “not additive”. Further, on SIRT1 [4] (setting [7]), the “Km of SIRT1 towards the FOXO3a peptide” value was “reduced” and the “SIRT1 catalytic efficiency towards the FOXO3a peptide” value was “increased”. Moreover, at SIRT1 [4] (setting [8]), the “Km of SIRT1 towards the PGC-1α peptide” value is listed as “lowering”, the “SIRT1 catalytic efficiency (Kcat/Km) towards the PGC-1α peptide” value is recorded as “increase” and the enzyme velocity entry is on record as “without a significant change”. For the same compound, at SIRT1 [4] (setting [9]), the “deacetylase activity towards FOXO3a and PGC-1α peptides, competition assay” value is given as “increased”; the “deacetylase activity towards H3, competition assay” value is “decreased”. Moreover, the “activation of SIRT1 towards mutant p53 peptide (p53-W)” value on SIRT1 [4] (p53-W peptide, 250 nM 18:1, 10 μM resveratrol, 1 μM SRT1720) is listed as “activated”. Besides, the “allosteric activation of SIRT1 towards wild-type p53 peptide” value at SIRT1 [4] (p53 peptide lacking hydrophobic residue at +1 or +6) is reported as “did not respond”. The “CD spectrum changes of PLIN5-pD” value at PLIN5-pD is “more subtle changes”. For the same compound, the “PGC-1α activity response to cAMP and protein overexpression” value in assay [5] is reported as “further enhanced”. Also, the inhibitory constant (Ki) at PLIN5 stood at 4 ± 0.13 µM. For the same compound, the “α-helical content of SIRT1” value at SIRT1 [6] turned out to be 28.6%.

Usually Ki stands for the dissociation constant of the complex between target and ligand, obtained from inhibition or displacement. A low value points to tighter binding. Usually Kd stands for the concentration at which binding is half-saturated.
